19 compounds from ChEMBL document CHEMBL3297672, “Ingol-type diterpenes from Euphorbia antiquorum with mouse 11β-hydroxysteroid dehydrogenase type 1 inhibition activity” (J Nat Prod, 2014) can be followed below.

The source made the active and inactive calls. The rule behind the calls is not given here. Bounds are passed on as bounds.

As a reminder, the IC50 is the concentration that gives 50% inhibition.

Test [1] addresses 11-beta-hydroxysteroid dehydrogenase 1 (Homo sapiens) (UniProt P28845). As to the kind of experiment: Inhibition of human 11beta-HSD1 expressed in HEK293 cells assessed as inhibition of [3H]cortisone to [3H]cortisol conversion by SPA. The class given is cell-based. In outline: (§1)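 Scintillation proximity assay against human or mouse 11β-HSD1 enzyme activity, using microsomes containing the enzyme. Glycyrrhetinic acid was the positive control.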

Test [2] has as its system A549. As to the kind of experiment: Cytotoxicity against human A549 cells. The class given is functional, cell-based.
The target of test [3] is T1, Tyrosine-protein phosphatase non-receptor type 1 (Homo sapiens, UniProt P18031).
T1 sequence (P18031 whole entry): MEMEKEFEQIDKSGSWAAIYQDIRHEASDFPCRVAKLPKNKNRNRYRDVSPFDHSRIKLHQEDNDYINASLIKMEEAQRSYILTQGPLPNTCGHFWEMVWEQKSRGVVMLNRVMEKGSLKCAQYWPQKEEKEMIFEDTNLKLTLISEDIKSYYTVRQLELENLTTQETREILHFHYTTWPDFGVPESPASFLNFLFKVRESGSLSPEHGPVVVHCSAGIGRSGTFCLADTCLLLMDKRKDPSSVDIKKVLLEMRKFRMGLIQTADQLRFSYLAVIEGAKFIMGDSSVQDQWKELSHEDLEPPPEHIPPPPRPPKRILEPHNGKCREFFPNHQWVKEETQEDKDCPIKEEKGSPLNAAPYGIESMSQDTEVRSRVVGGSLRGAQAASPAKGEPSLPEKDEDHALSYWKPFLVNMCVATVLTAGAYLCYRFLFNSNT
As to the kind of experiment: Inhibition of PTP1B (unknown origin).

Test [4] deals with HL-60. As to the kind of experiment: Cytotoxicity against human HL60 cells. It counts as functional, cell-based. In outline: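 Cytotoxicity against HL-60 cells was read out by the MTT method, following a previously reported protocol.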
In test [5] the target is 11-beta-hydroxysteroid dehydrogenase 1 (Mus musculus, UniProt P50172). Nature of the test: Inhibition of mouse 11beta-HSD1 expressed in HEK293 cells assessed as inhibition of [3H]cortisone to [3H]cortisol conversion by SPA. It counts as cell-based. In outline: as §1
Chain of 11-beta-hydroxysteroid dehydrogenase 1 (P50172 whole entry): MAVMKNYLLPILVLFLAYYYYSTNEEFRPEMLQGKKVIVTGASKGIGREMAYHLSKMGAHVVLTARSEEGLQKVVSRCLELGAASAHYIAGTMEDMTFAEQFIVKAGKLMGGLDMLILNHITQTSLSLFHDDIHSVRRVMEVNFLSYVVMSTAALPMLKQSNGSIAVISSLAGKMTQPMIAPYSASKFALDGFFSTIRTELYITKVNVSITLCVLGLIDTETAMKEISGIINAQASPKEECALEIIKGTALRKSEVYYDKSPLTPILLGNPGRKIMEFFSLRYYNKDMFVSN

Chain of 11-beta-hydroxysteroid dehydrogenase 1 (Homo sapiens) (P28845 whole entry, looked up): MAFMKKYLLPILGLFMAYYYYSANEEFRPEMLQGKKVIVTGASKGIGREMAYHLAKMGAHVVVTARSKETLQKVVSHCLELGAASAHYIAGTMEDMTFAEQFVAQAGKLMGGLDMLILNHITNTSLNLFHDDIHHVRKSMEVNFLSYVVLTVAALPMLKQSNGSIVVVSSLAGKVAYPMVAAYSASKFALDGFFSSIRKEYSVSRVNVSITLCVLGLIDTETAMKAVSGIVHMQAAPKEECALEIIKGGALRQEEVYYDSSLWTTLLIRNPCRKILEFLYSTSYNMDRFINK

Consider `CC(=O)O[C@H]1[C@@H](C)C[C@@]23O[C@@]12/C=C(\C)[C@@H](O)[C@H](OC(=O)c1ccccc1)[C@H]1[C@@H]([C@@H](O)[C@@H](C)C3=O)C1(C)C`, for which the inhibition result in test [1] is “inactive”. In addition, the IC50 in test [2], in test [3] and in test [4] was greater than 10 µM throughout.
For the compound `CO[C@@H]1[C@H]2[C@@H]([C@@H](O)[C@@H](C)C(=O)[C@@]34C[C@H](C)[C@H](OC(C)=O)[C@]3(/C=C(\C)[C@H]1OC(=O)c1ccccc1)O4)C2(C)C`, the half-inhibitory concentration (IC50) in test [2], in test [3] and in test [4] was greater than 10 µM throughout.
Turning to `CO[C@@H]1[C@H]2[C@@H]([C@@H](OC(C)=O)[C@@H](C)C(=O)[C@@]34C[C@H](C)[C@H](OC(C)=O)[C@]3(/C=C(\CO)[C@H]1OC(=O)c1ccccc1)O4)C2(C)C`, the IC50 in test [2], in test [3] and in test [4] was greater than 10 µM in each case.
With `C/C=C(/C)C(=O)O[C@@H]1/C(C)=C/[C@@]23O[C@@]2(C[C@H](C)[C@@H]3O)C(=O)[C@H](C)[C@H](O)[C@@H]2[C@H]([C@H]1OC)C2(C)C`, the IC50 in test [2], in test [3] and in test [4] was greater than 10 µM in each case.
Consider `CC(=O)O[C@@H]1[C@@H]2[C@H]([C@@H](OC(=O)c3cccnc3)[C@H](OC(=O)c3ccccc3)/C(C)=C/[C@@]34O[C@@]3(C[C@H](C)[C@@H]4OC(C)=O)C(=O)[C@@H]1C)C2(C)C`, for which the inhibition result in test [1] is “inactive”. Further, the half-maximal inhibitory concentration (IC50) in test [2] is greater than 10 µM; in test [5], 0.41 µM; in test [3] it was greater than 10 µM; in test [4], greater than 10 µM.
As for `CO[C@@H]1[C@H]2[C@@H]([C@@H](OC(C)=O)[C@@H](C)C(=O)[C@@]34C[C@H](C)[C@H](O)[C@]3(/C=C(\C)[C@H]1OC(=O)c1ccccc1)O4)C2(C)C`, the inhibition entry in test [1] is “inactive”. For the same compound, the IC50 in test [2], in test [3] and in test [4] was greater than 10 µM throughout.
As for `C/C=C(/C)C(=O)O[C@@H]1/C(C)=C/[C@@]23O[C@@]2(C[C@H](C)[C@@H]3O)C(=O)[C@H](C)[C@H](OC(C)=O)[C@@H]2[C@H]([C@H]1OC)C2(C)C`, the inhibition entry in test [1] is “inactive”. Besides, the half-maximal inhibitory concentration (IC50) in test [2], in test [3] and in test [4] was greater than 10 µM each time.
For `C/C=C(/C)C(=O)O[C@@H]1/C(CO)=C/[C@@]23O[C@@]2(C[C@H](C)[C@@H]3OC(C)=O)C(=O)[C@H](C)[C@H](OC(C)=O)[C@@H]2[C@H]([C@H]1OC)C2(C)C`, in test [1], the inhibition entry was “inactive”. Besides, the IC50 was greater than 10 µM in test [2], 12 µM in test [5], greater than 10 µM in test [3] and greater than 10 µM in test [4].
Regarding `C/C=C(/C)C(=O)O[C@@H]1/C(C)=C/[C@@]23O[C@@]2(C[C@H](C)[C@@H]3OC(C)=O)C(=O)[C@H](C)[C@H](OC(C)=O)[C@@H]2[C@H]([C@H]1OC)C2(C)C`, the inhibition entry in test [1] is “inactive”. For the same compound, the IC50 in test [2], in test [3] and in test [4] was greater than 10 µM in each case.
Consider `C/C=C(/C)C(=O)O[C@@H]1/C(C)=C/[C@@]23O[C@@]2(C[C@@H](C)[C@H]3O)C(=O)[C@H](C)[C@H](OC(C)=O)[C@@H]2[C@H]([C@H]1OC)C2(C)C`, for which the inhibition entry in test [1] was “inactive”. Moreover, the IC50 in test [2], in test [3] and in test [4] was greater than 10 µM each time.
Regarding `C/C=C(/C)C(=O)O[C@@H]1/C(C=O)=C/[C@@]23O[C@@]2(C[C@H](C)[C@@H]3OC(C)=O)C(=O)[C@H](C)[C@H](OC(C)=O)[C@@H]2[C@H]([C@H]1OC)C2(C)C`, the 50% inhibitory concentration (IC50) in test [2], in test [3] and in test [4] was greater than 10 µM each time.
Take `C/C=C(\C)C(=O)O[C@@H]1/C(C)=C/[C@@]23O[C@@]2(C[C@H](C)[C@@H]3OC(C)=O)C(=O)[C@H](C)[C@H](OC(C)=O)[C@@H]2[C@H]([C@H]1OC(C)=O)C2(C)C`: the inhibition entry in test [1] is “inactive”. Moreover, the IC50 in test [2], in test [3] and in test [4] was greater than 10 µM throughout.
As to `C=C(C(=O)O[C@@H]1/C(C)=C/[C@@]23O[C@@]2(C[C@H](C)[C@@H]3OC(C)=O)C(=O)[C@H](C)[C@H](OC(C)=O)[C@@H]2[C@H]([C@H]1OC)C2(C)C)C(C)O` (some centres not stated), the inhibition entry in test [1] is “inactive”. The IC50 in test [2], in test [3] and in test [4] was greater than 10 µM throughout.
Consider `C/C=C(/C)C(=O)O[C@@H]1/C(C)=C/[C@@]23O[C@@]2(C[C@@H](C)[C@H]3O)C(=O)[C@H](C)[C@H](O)[C@@H]2[C@H]([C@H]1OC)C2(C)C`, for which the IC50 in test [3] and in test [4] was greater than 10 µM each time.
As for `CCC(C)C(=O)O[C@@H]1[C@H]2[C@@H]([C@@H](OC(C)=O)[C@@H](C)C(=O)[C@@]34C[C@H](C)[C@H](OC(C)=O)[C@]3(/C=C(\C)[C@H]1O)O4)C2(C)C` (some centres not stated), the inhibition result in test [1] was “inactive”. In addition, the half-inhibitory concentration (IC50) in test [2], in test [3] and in test [4] was greater than 10 µM in each case.
For `CO[C@@H]1[C@H]2[C@@H]([C@@H](OC(C)=O)[C@@H](C)C(=O)[C@@]34C[C@H](C)[C@H](OC(C)=O)[C@]3(/C=C(\C)[C@H]1OC(=O)[C@]1(C)O[C@@H]1C)O4)C2(C)C`, the inhibition result in test [1] was “inactive”. In addition, the half-inhibitory concentration (IC50) in test [2], in test [3] and in test [4] was greater than 10 µM each time.
Turning to `CO[C@@H]1[C@H]2[C@@H]([C@@H](OC(C)=O)[C@@H](C)C(=O)[C@@]34C[C@H](C)[C@H](OC(C)=O)[C@]3(/C=C(\C)[C@H]1OC(=O)[C@@]1(C)O[C@@H]1C)O4)C2(C)C`, the half-maximal inhibitory concentration (IC50) in test [2], in test [3] and in test [4] was greater than 10 µM in each case.
Regarding `CCC(C)C(=O)O[C@@H]1[C@H]2[C@@H]([C@@H](OC(C)=O)[C@@H](C)C(=O)[C@@]34C[C@@H](C)[C@@H](OC(C)=O)[C@]3(/C=C(\C)[C@H]1O)O4)C2(C)C` (some centres not stated), the inhibition entry in test [1] is “inactive”. Also, the IC50 in test [2], in test [3] and in test [4] was greater than 10 µM each time.
On to `CCC(C)C(=O)O[C@@H]1[C@H]2[C@@H]([C@@H](OC(C)=O)[C@@H](C)C(=O)[C@@]34C[C@H](C)[C@H](O)[C@]3(/C=C(\C)[C@H]1OC(C)=O)O4)C2(C)C` (some centres not stated), for which the inhibition entry in test [1] is “inactive”. For the same compound, the IC50 in test [2] was greater than 10 µM; in test [5], 6.4 µM; in test [3], greater than 10 µM; in test [4], greater than 10 µM.
